Source: PubChem BioAssay (Johns Hopkins Ion Channel Center)
KCNQ1 act: potentiators or activators of human KCNQ1 potassium channel; P51787; CHO-K1 KCNQ1, thallium flux FluxOR fluorescence; hits give high values; B-score at 10 µM; 310,000 compounds, 0.35% hits;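 active = fluorescence ratio B-score, a plate-corrected score, at least three library SD, with initial intensity B-score within 5 SD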
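assay system = CHO-K1 cells stably expressing KCNQ1 | medium = assay buffer, equal DMSO in all wells | timing = 37 °C overnight plating, 90-min dark dye load, 20-min compound pretreatment | measured by = kinetic FluxOR thallium fluorescence, 10-s 1-Hz baseline, 110-s post-stimulus read | measure = fluorescence change relative to baseline, converted to B score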
hERG protect: shields human hERG channel from block by proarrhythmic agents; CHO-hERG, FluxOR thallium flux, dofetilide IC70 present; activation (rescue from dofetilide block), less the hit threshold, % at 10 µM; 310,000 compounds, 0.51% hits; AID 1511;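 active = activation above the mean of controls blocked by dofetilide plus 5 SD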;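 also: thallium influx through hERG after potassium depolarization seen as dye fluorescence rise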
KCNQ1 block: inhibitors of human KCNQ1 potassium channel | AID 2642 | P51787 | 310,000 compounds, 1.3% hits | CHO-K1 KCNQ1, FluxOR thallium flux fluorescence; hits give high values | B-score at 10 µM;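 active = compounds whose thallium flux B-score, printed positive for inhibition, exceeds three library SD while starting fluorescence stays within three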;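 also: channel opened by potassium depolarization with thallium stimulus after 20 min compound exposure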
KCNK9 block: inhibitors of human KCNK9 two-pore domain potassium channel; Q9NPC2; HEK293 KCNK9, FluxOR thallium flux fluorescence; hits give low values; B-score at 10 µM; 310,000 compounds, 1.2% hits; AID 488922;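 active = ratio B-score over 3 SD below the library mean, with starting fluorescence within 5 SD of its mean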;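 also: negative B-score means less thallium flux so channel inhibition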
KCNK3 block: human KCNK3 channel inhibition, primary screen. O14649. CHO-KCNK3 thallium flux, FluxOR fluorescence; hits give low values. B-score at 10 µM. 340,000 compounds, 0.84% hits. AID 602410;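 active = B-score under library mean minus 4 SD, starting fluorescence ratio at most library mean plus 5 SD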;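 also: more negative B-score means stronger inhibition of thallium flux through KCNK3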
Starred values were filed as active, the others as inactive; i = inactive; x = not tested or not shown. Hits are enriched below; roughly 3.1% of the tested compounds scored in any of these assays.

SMILES | KCNQ1 act | hERG protect | KCNQ1 block | KCNK9 block | KCNK3 block
CCc1ccc(-c2nc(SCC(=O)N3CCOCC3)n[nH]2)cc1 | i | 10* | i | i | i
O=C(Cn1cnc2c(oc3ccccc32)c1=O)N1CCN(c2ccccc2)CC1 | i | 9.4* | i | i | i
Cc1ccc(OCC(=O)N2N=C(C(F)(F)F)CC2(O)C(C)(C)C)cc1C (configuration not stated) | i | -6 | 7* | i | i
CN1/C(=C\C(=S)Nc2ccccc2)C(C)(C)c2ccccc21 | i | -4 | i | -6.9* | i
Cc1ccccc1OCc1nc2ccccc2c(=O)n1/N=C/c1ccco1 | i | -5 | i | -6.9* | i
CSC(=S)N/N=C(\C)c1ccc(Br)cc1 | 41* | 5 | i | i | i
COc1ccc(CNCCC(c2ccc(F)cc2)c2ccc(OC)cc2)cc1 (configuration not stated) | i | -22 | 7* | i | i
CCCNC(=O)c1nnsc1S(=O)c1ccc(Cl)cc1 (configuration not stated) | i | -13 | i | i | i
COc1ccc(C)cc1NC(=O)CSc1nc2ccccc2nc1N1CCCC1 | i | -12 | i | i | i
COc1cccc(C2c3[nH]c4ccccc4c3CCN2CCCn2cccn2)c1 (configuration not stated) | i | -8 | i | i | i
Cc1cc(C)cc(C(=O)O/N=C(\N)c2ccc(Br)cc2)c1 | i | -12 | i | i | i
Cc1cccc2c1cnn2C(=O)CCC(=O)N1CCC(C)CC1 | i | -5 | i | i | i
CC(Oc1ccc(Cl)cc1Cl)C(=O)NC(=S)N1CCc2ccccc21 (configuration not stated) | 9* | 28* | i | i | i
CN(C)S(=O)(=O)c1cccc(C(=O)Nc2ccccc2)c1 | i | -2 | i | i | i
Cc1ccc(/C=c2\sc3n(c2=O)CN(c2ccc(Br)cc2)CN=3)o1 | i | -3 | i | i | i
CC1=C(C(=O)Nc2ccccc2)C(c2ccco2)C(C#N)=C(SCc2ccccc2)N1 (configuration not stated) | i | -12 | 11* | i | x
Cc1ccc(-c2csc3ncnc(N4CCc5ccccc5C4)c23)cc1 | i | -13 | i | i | i
CC(=O)NC1=C(NC2CCS(=O)(=O)C2)C(=O)c2ccccc2C1=O (configuration not stated) | 12* | 3 | i | i | i
COc1ccc(OCCNc2cc(N3CCCCC3)ccc2[N+](=O)[O-])cc1 | i | 0 | i | i | i
Oc1c(Cl)cc(Cl)cc1/C=N/c1nccs1 | 9* | -6 | i | i | i
Nc1c2c(=O)[nH]c(O)cc2nn1-c1ccccc1 | x | x | x | x | i
CC1CC(=O)NC(=O)N1Cc1ccccc1 (configuration not stated) | x | x | x | x | i
CC1=NN(C(=O)CCc2ccccc2)C(O)(c2ccncc2)C1 (configuration not stated) | i | -2 | i | i | i
CC(NC(=S)Nc1ccc([N+](=O)[O-])cc1)c1ccncc1 (configuration not stated) | i | 0 | 7* | i | i
Cc1ccc(C(=O)N2CC(=O)NC(=O)C2)cc1 | i | 5.3* | i | i | i
SMILES | KCNQ1 act | hERG protect | KCNQ1 block | KCNK9 block | KCNK3 block
CCOc1ccc(C2c3[nH]c4ccccc4c3CCN2CCCn2cccn2)cc1 (configuration not stated) | i | -11 | 6* | i | i
CCC(=O)NC(c1ccc(Cl)cc1Cl)c1ccc2cccnc2c1O (configuration not stated) | i | -6 | i | i | i
CN(c1ccccc1)S(=O)(=O)c1ccc(NC(=O)c2ccccc2)cc1 | i | -10 | i | i | i
N=C1S/C(=C\c2ccc(-c3cccc(Cl)c3)o2)C(=O)N1c1nccs1 | i | 26* | i | i | i
CC1CCc2c(sc3[nH]c(=S)n(C)c(=O)c23)C1 (configuration not stated) | 74* | 52* | i | i | i
C#Cc1ccc(CN2CCC(C(=O)Nc3ccc(Oc4ccccc4)nc3)CC2)cc1 | i | -11 | 6* | i | i
COC(=O)c1[nH]c2ccc(Br)cc2c1NC(=O)CN1CCCc2ccccc21 | i | -3 | 6* | i | i
Cc1ccc(NC(=O)c2ccc3c(c2)CCN3S(C)(=O)=O)c(C)c1 | i | 5.3* | i | i | i
COc1ccc(NC(=O)c2nn(C)c3c2CS(=O)(=O)c2ccccc2-3)cc1 | i | -11 | i | i | i
COc1ccccc1/C=C/C=N/n1c(-c2ccccc2)n[nH]c1=S | i | -4 | i | i | i
O=C(NC(=S)N1CCc2ccccc21)c1ccc(Br)o1 | 81* | 12* | i | i | i
CC(=O)N(C)c1ccc(NS(=O)(=O)c2cc(Cl)ccc2Cl)cc1 | i | -10 | i | i | i
CC(C)P(=O)(Cc1cccc(C#N)c1)C(C)C | i | -8 | i | i | i
Cn1cnc([N+](=O)[O-])c1Sc1nc(N)nc2c1ncn2C1CC(O)C(CO)O1 (configuration not stated) | x | x | x | x | i
CC1CC(Nc2ccccc2)c2ccccc2N1C(=O)c1ccncc1 (configuration not stated) | i | -9 | i | i | i
COCCNC(=O)/C(C#N)=C1\N=C(NC(=O)c2cccs2)c2ccccc21 | i | -2 | i | i | i
CCOC(=O)C1CCCN(C(=O)c2ccc(Cn3c(=S)[nH]c4cc(C(=O)OC)ccc4c3=O)cc2)C1 (configuration not stated) | i | 6.6* | i | i | i
COc1cc2cc(CN(Cc3cccs3)C(=S)Nc3cccc(C)c3)c(=O)[nH]c2cc1OC | i | -11 | 7* | i | x
O=C(NNC(=S)Nc1ccc(Br)cc1)c1ccc(N2CCOCC2)c([N+](=O)[O-])c1 | i | -13 | 9* | i | i
CN(c1ccccc1)c1nc(N)c([N+](=O)[O-])c(Nc2ccccc2F)n1 | i | -3 | i | -6.9* | i
COc1cc(C(C[N+](=O)[O-])c2c(-c3ccccc3)cc3ccccn23)cc(OC)c1OC (configuration not stated) | i | -4 | i | -7.9* | i
CC(CC(=O)Nc1ccc(Cl)c([N+](=O)[O-])c1)c1ccccc1 (configuration not stated) | i | -16 | 10* | i | i
O=C(NCCc1ccccc1)C1CCN(c2ncccn2)CC1 | i | -19 | i | i | i
CN(C)C(=O)c1nc2ccc(Cl)cn2c1CN1CCCC(OCc2ccccc2)C1 (configuration not stated) | i | -8 | i | i | i
COC(=O)C1CCCN1C(=O)COc1ccc(Cl)cc1Br (configuration not stated) | 8* | 5.1* | i | i | i
Cc1c(C(=O)N(C)CCOc2ccccc2)oc2c(Cl)cccc12 | x | x | x | x | -9.3*
